The record followed here is ChEMBL document CHEMBL5230161, “Exploring structural effects in a new class of NRF2 inhibitors” (RSC Med Chem, 2023).

For data set [1], the system named is A549. Kind of data set: Inhibition of cell migration in human A549 cells at 1 uM incubated for 24 hrs by DAPI staining based transwell migration assay. It counts as functional. Put shortly: (§1)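 Transwell migration of A549 cells seeded in serum-free medium with DMSO vehicle or compound (1, 5, 10 μmol L⁻¹) in top chamber; bottom medium with compound and 5% FBS chemoattractant; 24 h, filters fixed, unmigrated cells removed, DAPI stain, 9 fields imaged per insert; two inserts per condition, n = 2-3; one- or two-way ANOVA vs vehicle.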

In data set [2] the target is T1, Nuclear factor erythroid 2-related factor 2 (Homo sapiens) (UniProt Q16236).
T1 sequence (whole entry): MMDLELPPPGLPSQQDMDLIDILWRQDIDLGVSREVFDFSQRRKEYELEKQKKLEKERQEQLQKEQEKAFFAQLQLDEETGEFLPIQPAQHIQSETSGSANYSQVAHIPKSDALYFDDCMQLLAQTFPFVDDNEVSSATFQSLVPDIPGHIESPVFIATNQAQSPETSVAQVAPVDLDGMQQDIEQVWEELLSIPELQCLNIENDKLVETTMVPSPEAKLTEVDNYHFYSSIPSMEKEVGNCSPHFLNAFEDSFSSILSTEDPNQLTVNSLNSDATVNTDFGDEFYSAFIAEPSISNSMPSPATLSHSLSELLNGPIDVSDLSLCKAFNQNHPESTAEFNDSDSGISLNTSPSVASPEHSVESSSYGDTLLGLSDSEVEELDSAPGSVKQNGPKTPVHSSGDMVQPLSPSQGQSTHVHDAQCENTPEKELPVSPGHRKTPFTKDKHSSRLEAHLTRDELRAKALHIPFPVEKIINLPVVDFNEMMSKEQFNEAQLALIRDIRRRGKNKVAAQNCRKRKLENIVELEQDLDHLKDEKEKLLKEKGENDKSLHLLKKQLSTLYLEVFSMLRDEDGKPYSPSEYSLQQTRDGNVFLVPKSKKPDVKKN
Kind of data set: Inhibition of NRF2 signalling pathway in human A549 cells assessed as decrease in GCLC mRNA level at 5 to 10 uM incubated for 24 hrs by RT-PCR analysis. The note with it: dose 5-10 µM. Type of data set: cell-based. In outline: (§2)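 A549 cells incubated with compound 24 h; NQO1, GCLC, AKR1C2, GCLM mRNA by RT-PCR, normalized to GAPDH and DMSO vehicle; representative of 3 independent experiments.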

The target of data set [3] is T1, Nuclear factor erythroid 2-related factor 2 (Homo sapiens). Kind of data set: Inhibition of NRF2 signalling pathway in human A549 cells assessed as decrease in NQO1 mRNA level at 5 to 10 uM incubated for 24 hrs by RT-PCR analysis. It counts as cell-based. The note with it: dose 5-10 µM. In outline:
as §2

Data set [4] deals with A549. Nature of the data set: Induction of cell cycle arrest in human A549 cells assessed as accumulation of cells at G2/M phase at 3 uM incubated for 24 hrs by PI staining based flow cytometric analysis. It counts as functional. In outline: (§3)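 A549 or H460 cells synchronized in low-serum medium 12 h, then inhibitor 24 h; propidium iodide staining, flow cytometry, univariate cell-cycle model (Watson pragmatic, G0/1 and G2/M peak constraints); % of total cells as mean ± SE, n = 2-3 independent experiments.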
In general terms: In flow cytometry, cells or beads pass a laser one at a time.

Data set [5] can be described thus: Solubility of the compound in pH 7.4 PBS buffer. It counts as physicochemical.
Data set [6] addresses T1, Nuclear factor erythroid 2-related factor 2 (Homo sapiens). Kind of data set: Inhibition of NRF2 signalling pathway in human A549 cells assessed as decrease in GCLM mRNA level at 5 to 10 uM incubated for 24 hrs by RT-PCR analysis. Type of data set: cell-based. As to conditions: dose 5-10 µM. In outline:
as §2

The next data set deals with MCF7. Kind of data set: Inhibition of NRF2/ARE (unknown origin) transfected in human MCF7 cells assessed as cellular activity preincubated with compound for 1 hrs followed by tBHQ addition and measured after 24 hrs by steady-glo luciferase assay relative to control. It counts as cell-based. The arrangement: concentration or dose not given beside the values. The note with it: time 25.0 hrs, dose or concentration not given here.

Data set [7] deals with A549. Nature of the data set: Antiproliferative activity against human A549 cells assessed as inhibition of cell growth incubated for 72 hrs by MTT assay. Type of data set: functional. The arrangement: scale not given: the % may be the effect or the level left. Put shortly: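 A549 human lung cancer cells exposed to a single 5 μmol L⁻¹ dose for 72 h; viability read by MTT assay.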
For orientation: Formazan colour is commonly taken as a measure of viable cells.

Another data set concerns NCI-H358. Kind of data set: Antiproliferative activity against human NCI-H358 cells assessed as reduction in cell viability incubated for 72 hrs by MTT assay. It counts as functional, cell-based. The note with it: NCI-H358, 72 h.
The test system of data set [8] is A549. Nature of the data set: Inhibition of cell migration in human A549 cells at 10 uM incubated for 24 hrs by DAPI staining based transwell migration assay relative to control. It counts as functional. Put shortly:
as §1

Data set [9] deals with T1, Nuclear factor erythroid 2-related factor 2 (Homo sapiens). Kind of data set: Inhibition of NRF2 signalling pathway in human A549 cells assessed as decrease in AKR1C2 mRNA level at 5 to 10 uM incubated for 24 hrs by RT-PCR analysis. It counts as cell-based. As to conditions: dose 5-10 µM. In outline:
as §2

A further data set deals with NCI-H460. Kind of data set: Induction of cell cycle arrest in human NCI-H460 cells assessed as accumulation of cells at G2/M phase at 3 uM incubated for 24 hrs by PI staining based flow cytometric analysis. Type of data set: functional. In outline:
as §3

Data set [10] concerns A549. Nature of the data set: Antiproliferative activity against human A549 cells assessed as reduction in cell viability incubated for 72 hrs by MTT assay. As to conditions: A549, 72 h. Type of data set: functional, cell-based.
Data set [11] concerns A549. Nature of the data set: Inhibition of cell migration in human A549 cells at 5 uM incubated for 24 hrs by DAPI staining based transwell migration assay relative to control. It counts as functional. Put shortly:
as §1

What is called inhibition is the share of the control response that was lost under treatment. The term solubility denotes the concentration that dissolves in the medium under given conditions. By IC50 is commonly meant the concentration needed to halve the response being measured.

Molecules are shown by their SMILES. Values after ≈ are worked out from the molar mass of the structure shown. Active and inactive are the calls of the source. The calls are words filed in the database; no cut-off is given here.

For `Cc1ccnc(Nc2ncc(-c3ccccc3)cc2C#N)c1`, the inhibition result in the data set with A549 [1] was “inactive”. Also, the inhibition result in [2], in data set [3], in data set [6] and in [9] was “Active” each time. In addition, the result with A549 [4] and in the data set with NCI-H460 was Active. In data set [5], the solubility came to 209 µM (≈ 59.8 µg/mL). Moreover, in the data set on MCF7, the inhibition stood at 46.7%. In addition, the Activity in the data set on A549 [7] was 59.8%. Moreover, the half-maximal inhibitory concentration (IC50) in the data set on NCI-H358 was 580 nM; with A549 [10] it was 610 nM. This compound came in with an inhibition at 10 µM in the data set on A549 [8] of 79%. For the same compound, at 5 µM the inhibition in the data set with A549 [11] was 72%.
